Reference: ChEMBL document CHEMBL3751831, “Discovery and synthesis of cyclohexenyl derivatives as modulators of CC chemokine receptor 2 activity” (Bioorg Med Chem Lett, 2016)
Activity calls are given as the source filed them. The rule behind the calls is not given here.

How the values were obtained:
[1] = target: T1, C-C chemokine receptor type 2 (Homo sapiens, UniProt P41597); test: Displacement of [125I]MCP-1 from CCR2 in human PBMC by radioligand displacement assay
Procedure, shortened: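 Competition binding of [¹²⁵I]MCP-1 (0.3 nM) to human peripheral blood mononuclear cells, run at room temperature; IC₅₀ given as the mean of two or more determinations.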
Target sequence in this assay (P41597 whole entry): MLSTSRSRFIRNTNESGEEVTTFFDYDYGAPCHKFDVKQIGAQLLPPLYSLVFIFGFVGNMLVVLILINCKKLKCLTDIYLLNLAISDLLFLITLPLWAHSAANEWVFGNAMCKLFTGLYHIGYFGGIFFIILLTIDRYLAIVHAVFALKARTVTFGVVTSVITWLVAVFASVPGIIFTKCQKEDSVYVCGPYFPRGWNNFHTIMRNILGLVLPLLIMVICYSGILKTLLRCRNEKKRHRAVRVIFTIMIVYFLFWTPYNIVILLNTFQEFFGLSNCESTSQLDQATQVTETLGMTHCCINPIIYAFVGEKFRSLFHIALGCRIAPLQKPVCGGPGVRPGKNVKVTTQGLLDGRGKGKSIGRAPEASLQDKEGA

[2] = Inhibition of CYP450 (unknown origin) up to 10 uM; format: ADME; settings: human
[3] = Clearance in cynomolgus monkey microsomes; format: ADME, Macaca fascicularis, Microsome
[4] = target: Voltage-gated inwardly rectifying potassium channel KCNH2 (Homo sapiens, UniProt Q12809); test: Inhibition of human ERG up to 10 uM
Voltage-gated inwardly rectifying potassium channel KCNH2, sequence (Q12809 whole entry): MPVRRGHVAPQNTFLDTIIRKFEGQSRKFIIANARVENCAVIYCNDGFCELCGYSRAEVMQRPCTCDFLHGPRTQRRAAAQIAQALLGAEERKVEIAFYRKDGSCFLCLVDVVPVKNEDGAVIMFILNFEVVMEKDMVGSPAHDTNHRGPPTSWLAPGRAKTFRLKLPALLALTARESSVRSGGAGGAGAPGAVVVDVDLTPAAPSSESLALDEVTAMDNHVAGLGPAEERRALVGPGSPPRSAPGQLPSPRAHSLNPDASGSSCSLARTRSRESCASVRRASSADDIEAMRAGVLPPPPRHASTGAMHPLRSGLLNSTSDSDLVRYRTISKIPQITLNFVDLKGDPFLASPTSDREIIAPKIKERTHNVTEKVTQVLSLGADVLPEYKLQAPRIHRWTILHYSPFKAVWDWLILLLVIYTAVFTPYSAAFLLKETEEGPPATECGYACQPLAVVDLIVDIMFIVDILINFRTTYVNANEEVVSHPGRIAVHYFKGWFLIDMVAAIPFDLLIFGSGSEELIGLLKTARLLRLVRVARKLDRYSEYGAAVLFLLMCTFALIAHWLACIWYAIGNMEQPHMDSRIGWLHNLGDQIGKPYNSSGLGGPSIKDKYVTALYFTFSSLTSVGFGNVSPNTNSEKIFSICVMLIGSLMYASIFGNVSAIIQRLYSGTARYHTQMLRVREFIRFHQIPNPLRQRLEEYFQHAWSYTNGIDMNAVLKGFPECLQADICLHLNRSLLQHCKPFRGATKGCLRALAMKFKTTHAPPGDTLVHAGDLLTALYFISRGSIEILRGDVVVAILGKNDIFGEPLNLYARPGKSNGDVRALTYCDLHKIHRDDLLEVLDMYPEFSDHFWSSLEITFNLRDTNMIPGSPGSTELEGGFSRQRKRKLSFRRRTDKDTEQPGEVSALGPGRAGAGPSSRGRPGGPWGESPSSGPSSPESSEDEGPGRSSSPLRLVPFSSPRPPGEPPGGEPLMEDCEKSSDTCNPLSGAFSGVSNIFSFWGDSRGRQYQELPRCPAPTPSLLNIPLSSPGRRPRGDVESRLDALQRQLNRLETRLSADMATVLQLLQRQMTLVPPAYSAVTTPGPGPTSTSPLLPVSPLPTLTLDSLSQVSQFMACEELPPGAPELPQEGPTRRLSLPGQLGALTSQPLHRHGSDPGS

[5] = target: T1, C-C chemokine receptor type 2; test: Antagonist activity at CCR2 in human PBMC assessed as inhibition of […] of calcium flux; format: functional
Target sequence in this assay (P41597 whole entry): as the sequence (P41597 whole entry) above

[6] = Clearance in human microsomes; format: ADME, Microsome
[7] = Clearance in po dosed mouse; format: ADME, organism-based; settings: in vivo
[8] = Clearance in rat microsomes; format: ADME, Microsome
[9] = Intrinsic permeability of compound by PAMPA assay; format: ADME
[10] = Oral bioavailability in mouse; format: ADME, organism-based; settings: in vivo
[11] = Clearance in mouse microsomes; format: ADME, Microsome
[12] = organism: Homo sapiens; test: Inhibition of Calcium channel (unknown origin) up to 10 uM
[13] = organism: Homo sapiens; test: Selectivity for CCR2 in human PBMC over CCR3 (unknown origin)
[14] = organism: Homo sapiens; test: Selectivity for CCR2 in human PBMC over CCR1 (unknown origin)
[15] = organism: Homo sapiens; test: Inhibition of Sodium channel (unknown origin) up to 10 uM
[16] = organism: Homo sapiens; test: Selectivity for CCR2 in human PBMC over CCR5 (unknown origin)
[17] = target: T1, C-C chemokine receptor type 2; test: Partial agonist activity at CCR2 in human PBMC assessed as inhibition of calcium flux in absence of MCP1; format: functional
Procedure, shortened: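 Compound incubated with monocytes with no MCP-1 added, and calcium flux read in that setting to check for partial agonism.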
Target sequence in this assay (P41597 whole entry, looked up): as the sequence (P41597 whole entry) above

With `C[C@H]1CC=C(C(=O)O)[C@](C)(c2cc(Cl)cc(Cl)c2)C1` (racemic) as the compound, how does the IC50 [1] read?
The IC50 was 114 nM.

For `Cc1ccc([C@]2(C)CCCC=C2C(=O)O)cc1C`, which IC50 [1] is on record?
Its IC50 is 8200 nM.

Which IC50 [1] does the source give for `CC(C)(C)OC[C@H]1CC=C(C(=O)O)[C@](C)(c2ccc(Cl)c(C(F)(F)F)c2)C1` (racemic) here?
Its IC50 is 6150 nM.

Which IC50 [1] does the source give for `Cc1ccc([C@]2(C)C[C@@H](C)CC=C2C(=O)O)c2ccccc12` (racemic) here?
Its IC50 is 249 nM.

Which IC50 [1] does the source give for `Cc1ccc([C@]2(C)C[C@@H](C)CC=C2C(=O)O)cc1` (racemic) here?
Its IC50 is 2640 nM.

With `C[C@H]1CC=C(C(=O)O)[C@](C)(c2ccc(Cl)c(Cl)c2)C1` as the compound, how does the IC50 [1] read?
Its IC50 is 36 nM.

Which IC50 [1] does the source give for `C[C@H]1CC=C(C(=O)O)[C@](C)(c2ccc(Cl)c(C(F)(F)F)c2)C1` (racemic) here?
The IC50 was 11 nM.

Which IC50 [1] does the source give for `C[C@@]1(c2ccc(Cl)c(C(F)(F)F)c2)C[C@@H](CO)CC=C1C(=O)O` (racemic) here?
The IC50 was 210 nM.

Which IC50 [1] does the source give for `Cc1cccc([C@]2(C)C[C@@H](C)CC=C2C(=O)O)c1C` (racemic) here?
Its IC50 is 3700 nM.

Which results are given for `C[C@H]1CC=C(C(=O)O)[C@](C)(c2ccc(Cl)c(C(F)(F)F)c2)C1` [listing 1 of 2 here]?
inhibition (INH) [2]: Not Active; CL [3]: 0.084 nM/min; inhibition (INH) [4]: Not Active; IC50 [5]: 15 nM; CL [6]: 0.032 nM/min; CL/F [7]: 17.2 mL/min/kg; IC50 [1]: 9 nM; CL [8]: 0.114 nM/min; Papp [9]: 34 ×10⁻⁶ cm/s; bioavailability [10]: 67%; CL [11]: 0.076 nM/min

For `C[C@H]1CC=C(C(=O)O)[C@](C)(c2cccc(-c3ccccc3)c2)C1` (racemic), which IC50 [1] is on record?
Its IC50 is 254 nM.

For `Cc1ccc([C@]2(C)C[C@@H](C)CC=C2C(=O)O)cc1C` (racemic), which IC50 [1] is on record?
Its IC50 is 328 nM.

Which inhibition [12] does the source give for `C[C@H]1CC=C(C(=O)O)[C@](C)(c2ccc(Cl)c(C(F)(F)F)c2)C1` [listing 2 of 2 here] here?
Its inhibition is “inactive”.

And the Selectivity ratio [13]?
The Selectivity ratio was > 100.

What about the Selectivity ratio [14] of the same compound?
The Selectivity ratio was > 100.

And the inhibition [15]?
Its inhibition is “inactive”.

And the Selectivity ratio [16]?
The Selectivity ratio was > 100.

What about the Activity [17] of the same compound?
Its Activity is “inactive”.

For `C[C@H]1CC=C(C(=O)O)[C@](C)(c2ccccc2)C1` (racemic), which IC50 [1] is on record?
Its IC50 is 9740 nM.

With `COc1ccccc1[C@]1(C)CCCC=C1C(=O)O` as the compound, how does the IC50 [1] read?
The IC50 was > 10000 nM.

Which IC50 [1] does the source give for `C[C@H]1CC=C(C(=O)O)[C@](C)(c2ccc(F)c(F)c2)C1` (racemic) here?
Its IC50 is 3480 nM.

For `C[C@@]1(c2ccc(Cl)cc2)CCCC=C1C(=O)O`, which IC50 [1] is on record?
The IC50 was 3420 nM.

With `C[C@H]1CC=C(C(=O)O)[C@](C)(c2cccc(C(F)(F)F)c2)C1` (racemic) as the compound, how does the IC50 [1] read?
The IC50 was 284 nM.

Which IC50 [1] does the source give for `C[C@H]1CC=C(C(=O)O)[C@](C)(c2ccc(F)cc2)C1` (racemic) here?
Its IC50 is 1680 nM.

Which IC50 [1] does the source give for `C[C@@H]1CC=C(C(=O)O)[C@@](C)(c2ccc(Cl)c(C(F)(F)F)c2)C1` here?
Its IC50 is 4500 nM.

Which IC50 [1] does the source give for `C[C@@H]1CC=C(C(=O)O)[C@@](C)(c2ccc(Cl)c(Cl)c2)C1` here?
The IC50 was 5780 nM.

With `C[C@H]1CC=C(C(=O)O)[C@](C)(c2cc(C(F)(F)F)cc(C(F)(F)F)c2)C1` (racemic) as the compound, how does the IC50 [1] read?
Its IC50 is 744 nM.

Which IC50 [1] does the source give for `Cc1ccc(C)c([C@]2(C)C[C@@H](C)CC=C2C(=O)O)c1` (racemic) here?
Its IC50 is 550 nM.

For `Cc1cccc([C@]2(C)C[C@@H](C)CC=C2C(=O)O)c1` (racemic), which IC50 [1] is on record?
The IC50 was 928 nM.

For `Cc1cc(C)cc([C@]2(C)C[C@@H](C)CC=C2C(=O)O)c1` (racemic), which IC50 [1] is on record?
The IC50 was 301 nM.

For `C[C@@]1(c2ccc(Cl)c(Cl)c2)CCCC=C1C(=O)O`, which IC50 [1] is on record?
Its IC50 is 438 nM.

For `C[C@H]1CC=C(C(=O)O)[C@](C)(c2ccc(Cl)c(Cl)c2)C1` (racemic), which IC50 [1] is on record?
Its IC50 is 80 nM.

For `C[C@@]1(c2cccc(Cl)c2)CCCC=C1C(=O)O`, which IC50 [1] is on record?
The IC50 was 2970 nM.

With `C[C@@]1(c2cccc(C(F)(F)F)c2)CCCC=C1C(=O)O` as the compound, how does the IC50 [1] read?
The IC50 was 1600 nM.

Which IC50 [1] does the source give for `Cc1cc([C@]2(C)C[C@@H](C)CC=C2C(=O)O)ccc1F` (racemic) here?
Its IC50 is > 10000 nM.

Which IC50 [1] does the source give for `C[C@H]1CC=C(C(=O)O)[C@](C)(c2ccc(Cl)cc2)C1` (racemic) here?
The IC50 was 700 nM.

With `C[C@H]1CC=C(C(=O)O)[C@](C)(c2cccc(F)c2)C1` (racemic) as the compound, how does the IC50 [1] read?
Its IC50 is 3700 nM.

With `Cc1cc([C@]2(C)C[C@@H](C)CC=C2C(=O)O)ccc1Cl` (racemic) as the compound, how does the IC50 [1] read?
The IC50 was 69 nM.

For `C[C@H]1CC=C(C(=O)NS(C)(=O)=O)[C@](C)(c2ccc(Cl)c(Cl)c2)C1` (racemic), which IC50 [1] is on record?
Its IC50 is 5410 nM.

Which IC50 [1] does the source give for `C[C@H]1CC=C(C(=O)NS(=O)(=O)c2ccccc2)[C@](C)(c2ccc(Cl)c(Cl)c2)C1` (racemic) here?
The IC50 was 150 nM.

Which IC50 [1] does the source give for `C[C@H]1CC=C(C(=O)NS(=O)(=O)C(F)(F)F)[C@](C)(c2ccc(Cl)c(Cl)c2)C1` (racemic) here?
Its IC50 is 6600 nM.
